Reference: ChEMBL document CHEMBL1135883, “A comprehensive study of the active site residues of DT-diaphorase: rational design of benzimidazolediones as DT-diaphorase substrates” (J Med Chem, 2002)

What was measured:
[1] = molecular target: NAD(P)H dehydrogenase [quinone] 1 (Homo sapiens) (UniProt P15559); experiment: Ratio Kcat/Km provides the apparent second-order rate constant of the enzymatic transformation of DT-Diaphorase
Method in brief: (§1)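 Recombinant human DT-diaphorase (1.4 × 10^-9 M final) with NADH (0.3 mM final) and quinone substrate (1.3 × 10^-6 to 6.7 × 10^-5 M final; 4.0 mM DMSO stock) in 0.05 M Tris pH 7.4. Anaerobic Thunberg cuvettes, argon-purged 20 min, 30 °C. Initial rates from 336 nm absorbance over 10 min. Δε from absorbance before and after complete reduction. kcat and Km from Lineweaver–Burke plot.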

[2] = molecular target: NAD(P)H dehydrogenase [quinone] 1 (Homo sapiens) (UniProt P15559); experiment: Evaluated for the kinetic parameter (Kcat) using recombinant DT-Diaphorase, value calculated from Lineweaver-Burke plot; method in brief: as §1
[3] = molecular target: NAD(P)H dehydrogenase [quinone] 1 (Homo sapiens) (UniProt P15559); experiment: The ratio Kcat/Km provides the apparent second-order rate constant of the enzymatic transformation DT-Diaphorase; method in brief: as §1

Sequence of NAD(P)H dehydrogenase [quinone] 1 (Homo sapiens) (P15559 whole entry): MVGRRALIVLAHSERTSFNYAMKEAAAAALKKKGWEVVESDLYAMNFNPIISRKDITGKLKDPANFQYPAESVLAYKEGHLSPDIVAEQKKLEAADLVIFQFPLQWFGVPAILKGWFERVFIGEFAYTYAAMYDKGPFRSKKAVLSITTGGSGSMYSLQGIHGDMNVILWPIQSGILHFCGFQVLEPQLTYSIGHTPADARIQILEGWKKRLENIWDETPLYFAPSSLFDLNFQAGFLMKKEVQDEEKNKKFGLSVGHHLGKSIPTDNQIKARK

SMILES | k cat/Km [1] [M⁻¹ s⁻¹] | k cat [2] [s⁻¹] | k cat/Km [3] [M⁻¹ s⁻¹]
COCC(=O)O[C@H]1CCn2c1nc1c2C(=O)C(C)=C(NC(C)=O)C1=O | 69000 | 1.74 | 
O=C1c2nc3n(c2C(=O)c2c1nc1n2CCC1)CCC3 |  | 3.81 | 118000
CC1=C(N2CC2)C(=O)c2nc3n(c2C1=O)CC[C@@H]3NC(=O)N(C)C | 940000 | 3.96 | 
CC1=C(N2CC2)C(=O)c2nc3n(c2C1=O)CC[C@H]3NC(N)=O | 890000 | 2.7 | 
CC(=O)N[C@@H]1CCn2c1nc1c2C(=O)C(C)=C(N2CC2)C1=O |  | 1.47 | 920000
COCC(=O)O[C@@H]1CCn2c1nc1c2C(=O)C(C)=C(NC(C)=O)C1=O |  | 4.84 | 40000
CC(=O)N[C@H]1CCn2c1nc1c2C(=O)C(C)=C(N2CC2)C1=O | 520000 | 1.87 | 
CC1=C(N2CC2)C(=O)c2nc3n(c2C1=O)CCC[C@H]3N | 106000 | 4.92 | 
CC1=C(N2CC2)C(=O)c2nc3n(c2C1=O)CC[C@@H]3N | 1.39e+06 | 2.64 | 
CC1=C(N2CC2)C(=O)c2nc3n(c2C1=O)CC[C@H]3N | 640000 | 3.26 | 
CC(=O)NC1=C(C)C(=O)c2c(nc3n2CC[C@@H]3OC(C)=O)C1=O | 472000 | 3.85 | 
CC(=O)NC1=C(C)C(=O)c2c(nc3n2CC[C@H]3OC(C)=O)C1=O | 154000 | 3.81 | 
O=C1c2nc3n(c2C(=O)c2c1nc1n2CCCC1)CCCC3 | 1.45e+06 | 3.74 | 
CC1=C(N2CC2)C(=O)c2nc3n(c2C1=O)CCC[C@@H]3N |  | 2.97 | 188000
CC1=C(N2CC2)C(=O)c2nc3n(c2C1=O)CC[C@H]3NC(=O)N(C)C | 2.13e+06 | 9.56 | 
CC1=C(N2CC2)C(=O)c2nc3n(c2C1=O)CC[C@@H]3NC(N)=O |  | 2.4 | 1.2e+06
